A number with no mark means an inactive call. The list shows a part of the results. The source made the active and inactive calls.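 The calls were made as follows, unless noted: active = mean percent inhibition of the KCNQ2 thallium signal more than 5 SD above the buffer-only control wells; inactive = the rest.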
Experiments:
[1] = nonspecific flux increase, KCNQ1-free cells – parental CHO cells, counter-screen for KCNQ1 potentiator project (AID 493006;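 active = duplicate-averaged activation above buffer control mean plus 5 SD of those controls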;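 as to activation: fluorescence ratio of max minus min over baseline after K+ and Tl+ depolarization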); details: parental CHO-K1 cells, FluxOR thallium flux, at 10 µM; active compounds read high
Procedure, shortened: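 Benchmarks – buffer and R-L3 controls · Assay system – untransfected host CHO-K1 cells with FluxOR thallium dye · Measure – fluorescence change ratio scaled 0% buffer, 100% R-L3 · Technique – kinetic thallium-flux fluorescence · Timing – overnight 37 °C plating, 90 min RT dye, 20 min compound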

[2] = target: Potassium voltage-gated channel subfamily KQT member 1 (Homo sapiens) (UniProt P51787); assay: enhancement of KCNQ1 channel thallium flux – FluxOR thallium flux, CHO cells, duplicates, confirmation (AID 493007;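 active = potentiation averaged over duplicate wells exceeding buffer-only control mean by more than 3 SD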;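 as to outcome: cells depolarized by a potassium plus thallium sulfate stimulus after compound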); details: KCNQ1 cell line, FluxOR thallium flux fluorescence, at 10 µM; active compounds read high, % of reference activator effect, buffer zero
Potassium voltage-gated channel subfamily KQT member 1 (Homo sapiens), sequence (P51787 whole entry, looked up): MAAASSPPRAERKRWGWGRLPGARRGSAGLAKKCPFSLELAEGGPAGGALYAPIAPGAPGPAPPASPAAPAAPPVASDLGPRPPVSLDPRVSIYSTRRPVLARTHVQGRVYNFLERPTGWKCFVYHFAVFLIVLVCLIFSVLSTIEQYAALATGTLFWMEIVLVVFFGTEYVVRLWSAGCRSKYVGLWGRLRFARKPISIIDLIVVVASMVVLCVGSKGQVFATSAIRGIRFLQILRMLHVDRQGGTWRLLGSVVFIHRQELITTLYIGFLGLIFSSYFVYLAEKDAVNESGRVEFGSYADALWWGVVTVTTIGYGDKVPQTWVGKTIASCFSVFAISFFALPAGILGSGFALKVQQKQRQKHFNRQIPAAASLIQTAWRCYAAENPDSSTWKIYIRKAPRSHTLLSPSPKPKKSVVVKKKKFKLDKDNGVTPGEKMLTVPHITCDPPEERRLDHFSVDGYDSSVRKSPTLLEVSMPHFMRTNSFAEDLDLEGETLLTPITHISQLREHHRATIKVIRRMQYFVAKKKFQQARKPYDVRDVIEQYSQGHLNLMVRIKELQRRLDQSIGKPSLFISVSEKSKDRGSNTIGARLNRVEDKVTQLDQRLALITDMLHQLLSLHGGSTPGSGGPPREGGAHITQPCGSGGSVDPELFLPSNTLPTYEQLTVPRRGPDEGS
Procedure, shortened: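 Material: CHO cells stably expressing the KCNQ1 potassium channel / Times: dye 90 min then compound 20 min, both at room temperature / Detection: kinetic thallium influx fluorescence with FluxOR dye, 10 s baseline, 110 s post-stimulus / Benchmarks: buffer-only wells as 0% and R-L3 activator as 100% / Replicates: each compound tested in duplicate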

[3] = target: Potassium voltage-gated channel subfamily KQT member 1 (Homo sapiens) (UniProt P51787); assay: KCNQ1 activators by electrophysiology – IonWorks patch clamp, KCNQ1-CHO cells, orthogonal assay for KCNQ1 potentiator project, confirmation (AID 493184;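 active = current rise at least 3 SD above the untreated control mean in each of two repeat wells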); details: automated patch clamp current, at 10 µM; active compounds read high
Procedure, shortened: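 Probe or stimulus: depolarizing pulse to +40 mV from -90 mV; Material: CHO cells carrying KCNQ1; Compound: one dose, 10 µM final; Signal: automated voltage clamp, amphotericin B perforated patch; Read-out basis: percent current increase versus pre-compound level; Buffer or medium: pH 7.4 external bath; Replication: duplicates.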

[4] = target: T1, Potassium voltage-gated channel subfamily E member 1 (Homo sapiens) + Potassium voltage-gated channel subfamily KQT member 1 (Homo sapiens) (UniProt P15382+P51787); assay: KCNQ1-E1 channel activation – thallium flux, CHO-K1 KCNQ1/E1 cells, selectivity assay for KCNQ1 potentiator project, confirmation (AID 493186;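 active = mean duplicate activation above the buffer control mean plus 5 SD of those controls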); details: FluxOR thallium flux, at 10 µM; active compounds read high
T1 sequence (P51787 whole entry, looked up): as the sequence (P51787 whole entry, looked up) above
Procedure, shortened: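 system = KCNQ1/E1-expressing stable CHO-K1 cell line | doses = single compound concentration per well | times = dye 90 min, compound 20 min, room temperature | measured by = FluxOR Tl+ flux fluorescence, kinetic read | evaluation = fluorescence rise relative to baseline, as percent of R-L3 response above buffer | controls = buffer and R-L3 | replicates = duplicate wells per compound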

[5] = target: Potassium voltage-gated channel subfamily KQT member 1 (Homo sapiens) (UniProt P51787); assay: blockers of human KCNQ1 channel – cell-based, Tl flux, duplicate, confirmation (AID 588353;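 active = primary screen active, with duplicate mean exceeding buffer control mean plus 3 SD of buffer wells, cut at about 28% in these data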;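 also: 0% = buffer control ratio and 100% = XE991 inhibitor control ratio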); details: KCNQ1 cell line, FluxOR thallium flux fluorescence, at 10 µM, active compounds read high
Procedure, shortened: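 Assay system – KCNQ1 CHO cells · Probe or stimulus – Tl2SO4 plus K2SO4 stimulus, each 12.5 mM in 5x stock · Times – dye loading 90 min, compound 20 min, both room temperature · Signal – kinetic FluxOR thallium-sensitive dye fluorescence, 10 s baseline, 110 s post-stimulus · Measure – percent inhibition of fluorescence change ratio, scaled buffer to XE991 · Repeats – duplicate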

[6] = nonspecific activity in CHO-K1 cells without KCNQ1 – parental CHO cells, Tl flux, counter-screen for KCNQ1 inhibitor project (AID 588366;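 active = mean of duplicate thallium-flux fluorescence ratios in parental host cells more than 5 SD below the buffer control mean, cut at about 0.38 in these data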;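 also: ratio is peak minus minimum fluorescence divided by baseline fluorescence; actives read low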); details: parental CHO-K1, FluxOR thallium flux fluorescence ratio; at 10 µM; active compounds read low; zero means no signal rise above baseline
Procedure, shortened: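 System: parental CHO-K1 cells lacking KCNQ1 channel expression. Probe or stimulus: depolarizing K2SO4 plus Tl2SO4 stimulus, each 12.5 mM in 5x stock. Times: 90 min dye load, 20 min compound, room temperature. Measured by: real-time thallium-sensitive FluxOR dye fluorescence reading. Read-out: baseline-normalized fluorescence amplitude ratio, averaged over duplicates. Repeats: duplicates.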

[7] = target: Potassium voltage-gated channel subfamily KQT member 2 (Rattus norvegicus) (UniProt O88943); assay: block of rat KCNQ2 potassium channel – cell-based, selectivity assay for KCNQ1 inhibitor project (AID 651746); details: KCNQ2 cells, FluxOR thallium flux fluorescence, at 10 µM; active compounds read high;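 as to inhibition: 0% = buffer control wells and 100% = XE-991 inhibitor control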
Potassium voltage-gated channel subfamily KQT member 2 (Rattus norvegicus), sequence (O88943 whole entry, looked up): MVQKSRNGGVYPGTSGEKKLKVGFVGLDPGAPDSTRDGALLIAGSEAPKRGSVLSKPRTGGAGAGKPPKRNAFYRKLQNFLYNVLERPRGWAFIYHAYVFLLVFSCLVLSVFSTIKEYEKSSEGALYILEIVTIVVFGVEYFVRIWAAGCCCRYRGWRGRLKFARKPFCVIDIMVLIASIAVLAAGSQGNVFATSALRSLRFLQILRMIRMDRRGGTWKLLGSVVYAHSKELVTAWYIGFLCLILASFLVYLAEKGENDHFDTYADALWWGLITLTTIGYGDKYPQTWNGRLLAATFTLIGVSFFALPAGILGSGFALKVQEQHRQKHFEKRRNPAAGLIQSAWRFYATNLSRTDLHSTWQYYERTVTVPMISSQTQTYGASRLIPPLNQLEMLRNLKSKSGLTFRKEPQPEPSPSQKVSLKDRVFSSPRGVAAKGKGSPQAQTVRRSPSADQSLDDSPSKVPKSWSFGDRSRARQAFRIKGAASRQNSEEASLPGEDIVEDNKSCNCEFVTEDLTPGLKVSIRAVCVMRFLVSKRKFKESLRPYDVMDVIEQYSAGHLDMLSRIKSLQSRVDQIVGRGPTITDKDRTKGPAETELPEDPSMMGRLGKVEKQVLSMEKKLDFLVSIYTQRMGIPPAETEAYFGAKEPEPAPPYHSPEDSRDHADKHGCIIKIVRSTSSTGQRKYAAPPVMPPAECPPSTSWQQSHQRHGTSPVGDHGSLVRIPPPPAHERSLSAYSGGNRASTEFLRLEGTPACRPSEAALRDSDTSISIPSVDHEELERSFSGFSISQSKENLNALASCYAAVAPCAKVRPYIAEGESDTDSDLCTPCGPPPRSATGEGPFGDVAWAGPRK

[8] = target: T1, Potassium voltage-gated channel subfamily E member 1 (Homo sapiens) + Potassium voltage-gated channel subfamily KQT member 1 (Homo sapiens); assay: block of human IKs channel complex – CHO-K1 cells, thallium flux, FluxOR, selectivity assay for KCNQ1 inhibitor project (AID 652147;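 active = mean percent inhibition of duplicate wells above the buffer-only control mean plus 3 SD of those controls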;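 as to inhibition: 0% = buffer only wells and 100% = XE-991 inhibitor control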); details: KCNQ1/KCNE1 cells, FluxOR thallium flux fluorescence, at 10 µM; active compounds read high
Procedure, shortened: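 Test system: cells expressing KCNQ1/KCNE1 channels; Probe or stimulus: Tl2SO4 plus K2SO4 stimulus, each 12.5 mM in 5x stock; Times: 20 min compound pre-incubation at room temperature; Technique: kinetic FluxOR thallium-sensitive fluorescence, 1 Hz sampling, 150 s post-stimulus.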

[9] = target: Potassium voltage-gated channel subfamily KQT member 1 (Homo sapiens) (UniProt P51787); assay: block of human KCNQ1 potassium current – cell-based, automated electrophysiology, orthogonal assay, confirmation (AID 624120;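 active = KCNQ1 current drop exceeding 3 SD of negative control wells, seen in both duplicate runs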); details: KCNQ1-CHO cells, automated patch clamp current; at 10 µM
Procedure, shortened: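 Assay system: KCNQ1-expressing CHO cells. Medium: external buffer at pH 7.4. Doses: single test compound dose of 10 µM final. Detection: amphotericin-perforated automated patch clamp. Evaluation: percent change in steady-state +40 mV current, post- versus pre-compound. Benchmarks: negative controls.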

SMILES: Cc1cccc(-n2c(=S)[nH]c3c(oc4ccccc43)c2=O)c1
- activation [1]: 139% (active)
- outcome [2]: inactive
- outcome [3]: inactive

SMILES: CCCn1c(SCC(=O)Nc2cccc(NC(C)=O)c2)nnc1C(C)C
- outcome [1]: inactive
- outcome [2]: inactive
- outcome [3]: inactive

SMILES: N#Cc1ccc2ccn(CC(=O)NCc3ccccc3)c2c1
- outcome [1]: inactive
- outcome [2]: inactive
- outcome [3]: inactive

SMILES: Cc1cc(OC(=O)c2cc(Cl)ccc2Cl)c([N+](=O)[O-])c(=O)[nH]1
- outcome [1]: inactive
- outcome [2]: inactive
- outcome [3]: inactive

SMILES: O=C(NC(=S)Nc1nc2c(ccc3ccccc32)s1)c1cccs1
- outcome [1]: inactive
- potentiation [2]: 81% (active)
- outcome [3]: inactive
- outcome [4]: inactive

SMILES: COc1ccc(OC)c(Nc2cc3ccccc3c(=O)[nH]2)c1
- outcome [1]: inactive
- outcome [2]: inactive
- outcome [3]: inactive
- outcome [4]: inactive

SMILES: Fc1ccc2[nH]c3c(N4CCSCC4)ncnc3c2c1
- inhibition [5]: 162% (active)
- fluorescence ratio (Tl flux) [6]: 0.362 (active)
- outcome [7]: inactive
- outcome [8]: inactive

SMILES: CCOC(=O)c1ccc(NC(=O)Cn2cnc3cc(C)c(C)cc32)cc1
- inhibition [5]: 60% (active)
- fluorescence ratio (Tl flux) [6]: 0.481
- outcome [7]: inactive
- inhibition [8]: 55% (active)

SMILES: CCN(CC)CC(=O)Nc1sc2c(c1C(=O)c1ccccc1C)CCC2
- inhibition [5]: 104% (active)
- fluorescence ratio (Tl flux) [6]: 0.444
- outcome [9]: inactive
- inhibition [7]: 89% (active)
- inhibition [8]: 168% (active)

SMILES: COc1cccc(-c2cnc(OC(C)(C)C)nc2OC(C)(C)C)c1
- inhibition [5]: 75% (active)
- fluorescence ratio (Tl flux) [6]: 0.462
- inhibition [7]: 61% (active)
- inhibition [8]: 94.5% (active)

SMILES: Cc1nc(N2CCN(c3ccccn3)CC2)c2c(C)c(C(=O)Nc3ccc(F)c(Cl)c3)sc2n1
- inhibition [5]: 160% (active)
- fluorescence ratio (Tl flux) [6]: 0.345 (active)
- inhibition [7]: 124% (active)

SMILES: Cc1cc(C)cc(N(CC(=O)N2CC=C(c3ccccc3)CC2)S(=O)(=O)c2c(C)noc2C)c1
- inhibition [5]: 78% (active)
- fluorescence ratio (Tl flux) [6]: 0.363 (active)
- inhibition [7]: 111% (active)
- inhibition [8]: 84% (active)

SMILES: O=C(Nc1ccc2ccccc2c1)Nc1ccc2snnc2c1
- inhibition [5]: 41.5% (active)
- fluorescence ratio (Tl flux) [6]: 0.539
- outcome [7]: inactive
- outcome [8]: inactive

SMILES: S=C(Nc1cccc(Cl)c1)Nc1ccc2c(c1)OCCO2
- inhibition [5]: 81% (active)
- fluorescence ratio (Tl flux) [6]: 0.444
- outcome [7]: inactive
- inhibition [8]: 47% (active)

SMILES: CCNC(=O)c1ccc(OCC(=O)Nc2ccc(F)cc2)c(OC)c1
- inhibition [5]: 0% [the number is a placeholder, only the call stands]
- fluorescence ratio (Tl flux) [6]: 0.446
- outcome [7]: inactive
- inhibition [8]: 51% (active)

SMILES: CCOC(=O)c1cnc(SC)nc1Sc1ccc(Cl)cc1Cl
- inhibition [5]: 97.5% (active)
- fluorescence ratio (Tl flux) [6]: 0.406
- outcome [9]: inactive
- inhibition [7]: 93% (active)
- inhibition [8]: 111% (active)

SMILES: O=C(CCN1c2ccccc2Sc2ccccc21)Nc1ccccc1
- inhibition [5]: 164% (active)
- fluorescence ratio (Tl flux) [6]: 0.384
- outcome [9]: inactive
- inhibition [7]: 118% (active)
- inhibition [8]: 186% (active)

SMILES: CCOC(=O)C1CCN(c2ncnc3c2oc2ccc(Br)cc23)CC1
- inhibition [5]: 150% (active)
- fluorescence ratio (Tl flux) [6]: 0.39
- outcome [9]: inactive
- inhibition [7]: 129% (active)
- inhibition [8]: 193% (active)

SMILES: COc1ccc(-c2csc3ncnc(N4CCN(S(=O)(=O)c5cccc(F)c5)CC4)c23)cc1
- inhibition [5]: 92.5% (active)
- fluorescence ratio (Tl flux) [6]: 0.403
- outcome [9]: inactive
- inhibition [7]: 77% (active)
- inhibition [8]: 122% (active)

SMILES: CC(C)OC(=O)C(C#N)c1nc2ccccc2nc1N1CCN(Cc2ccccc2)CC1 (configuration not stated)
- inhibition [5]: 148% (active)
- fluorescence ratio (Tl flux) [6]: 0.382
- inhibition [7]: 100% (active)
- outcome [8]: inactive

SMILES: Cn1nccc1C(=O)NC1CCCc2c1cnn2-c1ccc(F)cc1F (configuration not stated)
- inhibition [5]: 90% (active)
- fluorescence ratio (Tl flux) [6]: 0.47
- outcome [9]: inactive
- inhibition [7]: 60.3% (active)
- outcome [8]: inactive

SMILES: CC1CCCN(C(C(=O)Nc2ccc(C(C)C)cc2)c2ccc3c(c2)OCO3)C1 (configuration not stated)
- inhibition [5]: 132% (active)
- fluorescence ratio (Tl flux) [6]: 0.429
- outcome [9]: inactive
- inhibition [7]: 99.7% (active)
- inhibition [8]: 164% (active)

SMILES: CCc1noc(C)c1C(=O)Oc1ccc(N(C)S(=O)(=O)c2ccc(C)c(C)c2)cc1
- inhibition [5]: 108% (active)
- fluorescence ratio (Tl flux) [6]: 0.408
- outcome [9]: inactive
- inhibition [7]: 95.3% (active)
- inhibition [8]: 83.5% (active)

SMILES: CCC(=C/c1sc2ccc3ccccc3c2[n+]1C)/C=C1\Sc2ccc3ccccc3c2N1C
- inhibition [5]: 57.5% (active)
- fluorescence ratio (Tl flux) [6]: 0.508
- inhibition [7]: 59% (active)
- inhibition [8]: 64% (active)

SMILES: Cn1nc(-c2ccc(Cl)cc2)c2cc(C(=O)NCc3ccco3)sc21
- inhibition [5]: 70.5% (active)
- fluorescence ratio (Tl flux) [6]: 0.454
- inhibition [7]: 103% (active)
- outcome [8]: inactive

SMILES: O=C(Nc1ccc(Cl)c(Cl)c1)N1CC=C(c2ccccc2)CC1
- inhibition [5]: 122% (active)
- fluorescence ratio (Tl flux) [6]: 0.411
- outcome [9]: inactive
- inhibition [7]: 110% (active)
- inhibition [8]: 134% (active)

SMILES: O=C(Nc1nnc(S(=O)(=O)N2CCCCCC2)s1)c1cccc(Br)c1
- inhibition [5]: 57% (active)
- fluorescence ratio (Tl flux) [6]: 0.485
- outcome [7]: inactive
- outcome [8]: inactive
